Laboratory results from ChEMBL document CHEMBL2412955, “Synthesis and antibacterial activities of N-substituted-glycinyl 1H-1,2,3-triazolyl oxazolidinones” (2013).
Values after ≈ are worked out from the molar mass of the structure shown.

Assays:
Format in all cases: functional
[1] = system: Staphylococcus aureus; assay: Antibacterial activity against Staphylococcus aureus ATCC 25923 after 18 hrs by […] in presence of human plasma; conditions: ATCC 25923, Plasma
Method in brief: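 To gauge plasma protein binding and/or plasma instability, MIC was determined in Mueller-Hinton broth containing 50% human plasma. Linezolid served as a reference agent. Ratio compares this MIC with the MIC obtained without plasma.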

[2] = system: Staphylococcus aureus; assay: Antibacterial activity against Staphylococcus aureus ATCC 25923 after 18 hrs by NCCLS agar dilution method; conditions: ATCC 25923, 18 h
Method in brief: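 Plain Mueller-Hinton agar, agar dilution per NCCLS, concentrations 0.12–64 µg/ml. Test agents in 80% DMSO in water, linezolid in 40% water in ethanol, vancomycin in water. Final inoculum 10^7 CFU/ml, 35 °C for 18 h. MIC = lowest concentration inhibiting visible growth.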

[3] = system: Moraxella catarrhalis; assay: Antibacterial activity against Moraxella catarrhalis ATCC 8176 after 18 hrs by NCCLS agar dilution method; conditions: ATCC 8176, 18 h
Method in brief: (§1)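 NCCLS agar dilution on Mueller-Hinton agar with 5% sheep blood added to support growth. Drug dilutions 0.12–64 µg/ml. Test agents in 80% DMSO in water, linezolid in 40% water in ethanol. Final inoculum 10^7 CFU/ml, 18 h at 35 °C. MIC read as the lowest concentration with no visible growth.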

[4] = system: Streptococcus pneumoniae; assay: Antibacterial activity against penicillin-resistant Streptococcus pneumoniae after 18 hrs by NCCLS agar dilution method
Method in brief: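 Agar dilution was run on Mueller-Hinton agar supplemented with 5% sheep blood, with drug dilutions from 0.12 to 64 µg/ml. Test compounds were dissolved in 80% DMSO in water. Final inoculum was 10^7 CFU/ml, incubated at 35 °C for 18 h. MIC was the lowest concentration preventing visible growth.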

[5] = system: Haemophilus influenzae; assay: Antibacterial activity against Haemophilus influenzae ATCC 49247 after 18 hrs by NCCLS agar dilution method; conditions: ATCC 49247, 18 h; method in brief: as §1
[6] = system: Escherichia coli; assay: Antibacterial activity against Escherichia coli ATCC 25922 after 18 hrs by NCCLS agar dilution method; conditions: ATCC 25922, 18 h
Method in brief: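 Agar dilution per NCCLS on Mueller-Hinton agar, drug dilutions 0.12–64 µg/ml. Linezolid dissolved in 40% water in ethanol, vancomycin in water, test agents in 80% DMSO in water. Inoculum 10^7 CFU/ml (final), incubated 35 °C for 18 h. MIC is the lowest concentration preventing visible growth.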

[7] = system: Enterococcus; assay: Antibacterial activity against vancomycin-resistant Enterococcus after 18 hrs by NCCLS agar dilution method
Method in brief: (§2)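 Clinical isolates were tested by agar dilution on Mueller-Hinton agar with drug dilutions from 0.12 to 64 µg/ml. Test compounds were dissolved in 80% DMSO in water. Final inoculum was 10^7 CFU/ml, incubated at 35 °C for 18 h. MIC was the lowest concentration inhibiting visible growth.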

[8] = system: Enterococcus; assay: Antibacterial activity against vancomycin-susceptible Enterococcus after 18 hrs by NCCLS agar dilution method; method in brief: as §2
[9] = system: Staphylococcus; assay: Antibacterial activity against methicillin-susceptible coagulase-negative Staphylococcus after 18 hrs by NCCLS agar dilution method; method in brief: as §2
[10] = system: Staphylococcus; assay: Antibacterial activity against methicillin-resistant coagulase-negative Staphylococcus after 18 hrs by NCCLS agar dilution method; method in brief: as §2
[11] = system: Staphylococcus aureus; assay: Antibacterial activity against methicillin-susceptible Staphylococcus aureus after 18 hrs by NCCLS agar dilution method; method in brief: as §2
[12] = system: Staphylococcus aureus; assay: Antibacterial activity against methicillin-resistant Staphylococcus aureus after 18 hrs by NCCLS agar dilution method; method in brief: as §2

SMILES | MIC [1] | MIC [2] | MIC [3] | MIC [4] | MIC [5] | MIC [6] | MIC [7] | MIC [8] | MIC [9] | MIC [10] | MIC [11] | MIC [12]
O=C(NCC(=O)N1CCN(c2ccc(N3C[C@H](Cn4ccnn4)OC3=O)cc2F)CC1)c1ccccc1 | > 64 µg/mL | 1 µg/mL (≈ 1.97 µM) | 32 µg/mL (≈ 63.1 µM) | 1 µg/mL (≈ 1.97 µM) | 32 µg/mL (≈ 63.1 µM) | > 64 µg/mL | 0.5 µg/mL (≈ 0.985 µM) | 1 µg/mL (≈ 1.97 µM) | 0.5 µg/mL (≈ 0.985 µM) | 0.5 µg/mL (≈ 0.985 µM) | 0.5 µg/mL (≈ 0.985 µM) | 0.5 µg/mL (≈ 0.985 µM)
CCOC(=O)CC(=O)NCC(=O)N1CCN(c2ccc(N3C[C@H](Cn4ccnn4)OC3=O)cc2F)CC1 | 16 µg/mL | 8 µg/mL (≈ 15.5 µM) | 32 µg/mL (≈ 61.8 µM) | 2 µg/mL (≈ 3.86 µM) | 64 µg/mL (≈ 124 µM) | > 64 µg/mL | 8 µg/mL (≈ 15.5 µM) | 4 µg/mL (≈ 7.73 µM) | 4 µg/mL (≈ 7.73 µM) | 4 µg/mL (≈ 7.73 µM) | 4 µg/mL (≈ 7.73 µM) | 4 µg/mL (≈ 7.73 µM)
Cc1cn(C[C@H]2CN(c3ccc(N4CCN(C(=O)CNS(=O)(=O)c5cccs5)CC4)c(F)c3)C(=O)O2)nn1 | 32 µg/mL | 16 µg/mL (≈ 28.4 µM) | 32 µg/mL (≈ 56.8 µM) | 2 µg/mL (≈ 3.55 µM) | 64 µg/mL (≈ 114 µM) | > 64 µg/mL | 8 µg/mL (≈ 14.2 µM) | 8 µg/mL (≈ 14.2 µM) | 8 µg/mL (≈ 14.2 µM) | 8 µg/mL (≈ 14.2 µM) | 8 µg/mL (≈ 14.2 µM) | 8 µg/mL (≈ 14.2 µM)
CC(=O)NCC(=O)N1CCN(c2ccc(N3C[C@H](Cn4ccnn4)OC3=O)cc2F)CC1 | 8 µg/mL | 4 µg/mL (≈ 8.98 µM) | 32 µg/mL (≈ 71.8 µM) | 1 µg/mL (≈ 2.24 µM) | 64 µg/mL (≈ 144 µM) | > 64 µg/mL | 2 µg/mL (≈ 4.49 µM) | 2 µg/mL (≈ 4.49 µM) | 2 µg/mL (≈ 4.49 µM) | 2 µg/mL (≈ 4.49 µM) | 2 µg/mL (≈ 4.49 µM) | 4 µg/mL (≈ 8.98 µM)
O=C(NCC(=O)N1CCN(c2ccc(N3C[C@H](Cn4ccnn4)OC3=O)cc2F)CC1)C1CCCO1 (stereo partly specified) | 16 µg/mL | 8 µg/mL (≈ 16 µM) | 16 µg/mL (≈ 31.9 µM) | 1 µg/mL (≈ 1.99 µM) | 32 µg/mL (≈ 63.8 µM) | > 64 µg/mL | 8 µg/mL (≈ 16 µM) | 4 µg/mL (≈ 7.98 µM) | 4 µg/mL (≈ 7.98 µM) | 4 µg/mL (≈ 7.98 µM) | 4 µg/mL (≈ 7.98 µM) | 4 µg/mL (≈ 7.98 µM)
CC(C)(C)OC(=O)NCC(=O)N1CCN(c2ccc(N3C[C@H](Cn4ccnn4)OC3=O)cc2F)CC1 | 8 µg/mL | 4 µg/mL (≈ 7.94 µM) | 32 µg/mL (≈ 63.6 µM) | 2 µg/mL (≈ 3.97 µM) | > 64 µg/mL | > 64 µg/mL | 2 µg/mL (≈ 3.97 µM) | 2 µg/mL (≈ 3.97 µM) | 2 µg/mL (≈ 3.97 µM) | 2 µg/mL (≈ 3.97 µM) | 2 µg/mL (≈ 3.97 µM) | 2 µg/mL (≈ 3.97 µM)
Cc1cn(C[C@H]2CN(c3ccc(N4CCN(C(=O)CNC(=O)C(F)(F)F)CC4)c(F)c3)C(=O)O2)nn1 | 16 µg/mL | 8 µg/mL (≈ 15.6 µM) | 16 µg/mL (≈ 31.2 µM) | 1 µg/mL (≈ 1.95 µM) | 32 µg/mL (≈ 62.3 µM) | > 64 µg/mL | 4 µg/mL (≈ 7.79 µM) | 4 µg/mL (≈ 7.79 µM) | 4 µg/mL (≈ 7.79 µM) | 4 µg/mL (≈ 7.79 µM) | 4 µg/mL (≈ 7.79 µM) | 4 µg/mL (≈ 7.79 µM)
CCOC(=O)CC(=O)NCC(=O)N1CCN(c2ccc(N3C[C@H](Cn4cc(C)nn4)OC3=O)cc2F)CC1 | 16 µg/mL | 8 µg/mL (≈ 15.1 µM) | > 64 µg/mL | 4 µg/mL (≈ 7.53 µM) | > 64 µg/mL | > 64 µg/mL | 4 µg/mL (≈ 7.53 µM) | 4 µg/mL (≈ 7.53 µM) | 4 µg/mL (≈ 7.53 µM) | 4 µg/mL (≈ 7.53 µM) | 4 µg/mL (≈ 7.53 µM) | 4 µg/mL (≈ 7.53 µM)
Cc1cn(C[C@H]2CN(c3ccc(N4CCN(C(=O)CNC(=O)OC(C)(C)C)CC4)c(F)c3)C(=O)O2)nn1 | 16 µg/mL | 4 µg/mL (≈ 7.73 µM) | 16 µg/mL (≈ 30.9 µM) | 4 µg/mL (≈ 7.73 µM) | ≥ 64 µg/mL | > 64 µg/mL | 8 µg/mL (≈ 15.5 µM) | 4 µg/mL (≈ 7.73 µM) | 4 µg/mL (≈ 7.73 µM) | 4 µg/mL (≈ 7.73 µM) | 4 µg/mL (≈ 7.73 µM) | 8 µg/mL (≈ 15.5 µM)
Cc1cn(C[C@H]2CN(c3ccc(N4CCN(C(=O)CNC(=O)C(Cl)Cl)CC4)c(F)c3)C(=O)O2)nn1 | 16 µg/mL | 8 µg/mL (≈ 15.1 µM) | 16 µg/mL (≈ 30.3 µM) | 2 µg/mL (≈ 3.79 µM) | > 32 µg/mL | > 64 µg/mL | 4 µg/mL (≈ 7.57 µM) | 4 µg/mL (≈ 7.57 µM) | 4 µg/mL (≈ 7.57 µM) | 4 µg/mL (≈ 7.57 µM) | 4 µg/mL (≈ 7.57 µM) | 4 µg/mL (≈ 7.57 µM)
CC(=O)NCC(=O)N1CCN(c2ccc(N3C[C@H](Cn4cc(C)nn4)OC3=O)cc2F)CC1 | 8 µg/mL | 4 µg/mL (≈ 8.71 µM) | 16 µg/mL (≈ 34.8 µM) | 1 µg/mL (≈ 2.18 µM) | 32 µg/mL (≈ 69.6 µM) | > 64 µg/mL | 4 µg/mL (≈ 8.71 µM) | 2 µg/mL (≈ 4.35 µM) | 2 µg/mL (≈ 4.35 µM) | 2 µg/mL (≈ 4.35 µM) | 2 µg/mL (≈ 4.35 µM) | 2 µg/mL (≈ 4.35 µM)
O=C(CNS(=O)(=O)c1cccs1)N1CCN(c2ccc(N3C[C@H](Cn4ccnn4)OC3=O)cc2F)CC1 | 32 µg/mL | 4 µg/mL (≈ 7.28 µM) | 32 µg/mL (≈ 58.2 µM) | 1 µg/mL (≈ 1.82 µM) | ≥ 64 µg/mL | > 64 µg/mL | 2 µg/mL (≈ 3.64 µM) | 2 µg/mL (≈ 3.64 µM) | 2 µg/mL (≈ 3.64 µM) | 2 µg/mL (≈ 3.64 µM) | 2 µg/mL (≈ 3.64 µM) | 2 µg/mL (≈ 3.64 µM)
Cc1cn(C[C@H]2CN(c3ccc(N4CCN(C(=O)CNC(=O)C5CCCO5)CC4)c(F)c3)C(=O)O2)nn1 (stereo partly specified) | 32 µg/mL | 32 µg/mL (≈ 62.1 µM) | 32 µg/mL (≈ 62.1 µM) | 0.5 µg/mL (≈ 0.97 µM) | 32 µg/mL (≈ 62.1 µM) | > 64 µg/mL | 16 µg/mL (≈ 31 µM) | 16 µg/mL (≈ 31 µM) | 16 µg/mL (≈ 31 µM) | 16 µg/mL (≈ 31 µM) | 16 µg/mL (≈ 31 µM) | 16 µg/mL (≈ 31 µM)
